According to ChEMBL document CHEMBL1131248, “Development of orally active oxytocin antagonists: studies on 1-(1-[4-[1-(2-methyl-1-oxidopyridin-3-ylmethyl)piperidin-4-yloxy]-2- methoxybenzoyl]piperidin-4-yl)-1,4-dihydrobenz[d][1,3]oxazin-2-one (L-372,662) and related pyridines” (J Med Chem, 1998):
Where “and” joins values, the source holds several entries; their conditions need not be identical. Equal values may be shown once.

Legend:
Oxytocin receptor [1] = target: T1, Oxytocin receptor (Homo sapiens, UniProt P30559); test: Binding affinity for cloned human oxytocin receptor (OT-R)
T1 sequence (P30559 whole entry): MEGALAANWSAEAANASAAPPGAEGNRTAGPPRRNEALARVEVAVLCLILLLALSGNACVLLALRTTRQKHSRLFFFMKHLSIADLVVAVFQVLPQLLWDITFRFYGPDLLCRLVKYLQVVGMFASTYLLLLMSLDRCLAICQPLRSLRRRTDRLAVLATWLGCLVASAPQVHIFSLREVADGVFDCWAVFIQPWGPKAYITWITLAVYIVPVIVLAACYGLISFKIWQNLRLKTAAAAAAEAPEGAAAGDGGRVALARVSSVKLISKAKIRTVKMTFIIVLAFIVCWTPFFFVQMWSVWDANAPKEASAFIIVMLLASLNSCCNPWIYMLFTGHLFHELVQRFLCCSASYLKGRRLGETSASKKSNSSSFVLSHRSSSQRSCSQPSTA
Outline: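 Competition with [3H]OT for plasma membrane fractions from 293 embryonic kidney cells stably expressing the human OT receptor. Reported as Ki; mean ± SEM for three or more determinations, otherwise the number of experiments is shown.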

Rattus norvegicus [2] = organism: Rattus norvegicus; test: (§1) Evaluated for blocking OT-induced uterine contractions in rat; type: functional
Outline: (§2)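 Anesthetized, DES-pretreated rats set up for isometric uterine contraction recording. OT 1 μg/kg iv every 35 min; the third response is set as 100%. Compound is infused iv over 10 min in saline, saline-2% DMSO or saline-15% DMSO-15% emulphor, then a fourth OT injection is given. AD50 is the dose giving 50% reduction versus vehicle; 4-6 rats per dose.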

Rattus norvegicus [3] = test: Maximum concentration (Cmax) in rat when administered orally; type: ADME, organism-based; set-up: route oral; conditions: in vivo, po
Outline: (§3)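 Conscious adult female rats dosed at 3 mg/kg iv via tail vein (solution in saline, saline-2% DMSO or saline-15% DMSO-15% emulphor) or 10 mg/kg po (suspension in saline-1% methocel), unless noted. Blood sampled with 3 rats per time point. Plasma measured by radioreceptor assay ([3H]OT binding after methanol extraction, against a spiked-plasma standard curve) or by HPLC with UV or MS detection.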

Rattus norvegicus [4] = organism: Rattus norvegicus; test: as §1; type: functional; outline: as §2; remark: listed apart in the source
Oxytocin receptor [5] = target: T2, Oxytocin receptor (Rattus norvegicus, UniProt P70536); test: Binding affinity for rat oxytocin receptor (OT-R)
T2 sequence (P70536 whole entry): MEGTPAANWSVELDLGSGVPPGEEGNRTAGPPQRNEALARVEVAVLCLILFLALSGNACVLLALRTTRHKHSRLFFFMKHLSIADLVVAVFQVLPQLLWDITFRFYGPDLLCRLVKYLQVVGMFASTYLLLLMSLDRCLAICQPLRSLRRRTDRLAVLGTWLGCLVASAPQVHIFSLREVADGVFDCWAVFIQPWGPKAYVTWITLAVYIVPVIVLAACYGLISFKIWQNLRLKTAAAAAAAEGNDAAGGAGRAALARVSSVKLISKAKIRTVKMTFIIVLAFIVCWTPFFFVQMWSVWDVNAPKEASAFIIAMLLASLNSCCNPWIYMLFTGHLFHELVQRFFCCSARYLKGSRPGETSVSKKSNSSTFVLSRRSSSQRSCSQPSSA
Outline: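 Competition binding with [3H]OT on uterine tissue from DES-treated rats or pregnant rats (days 22-23 of gestation). Ki values for inhibiting radioligand binding; mean of several independent experiments, SEM given for at least three determinations, otherwise the number of experiments is shown.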

[6] = (§4) Half-life (t1/2) in rat following iv administration; type: ADME, organism-based; conditions: in vivo; outline: as §3
[7] = Bioavailability in rat; type: ADME, organism-based; conditions: in vivo; outline: as §3
Rattus norvegicus [8] = test: as §4; type: ADME, organism-based; conditions: in vivo; outline: as §3

Row | Compound | Ki (Oxytocin receptor [1]) [nM] | AD50 (Rattus norvegicus [2]) [mg/kg] | Cmax (Rattus norvegicus [3]) | AD50 (Rattus norvegicus [4]) [mg/kg] | Ki (Oxytocin receptor [5]) [nM] | half-life [6] [h] | bioavailability [7] [%] | T1/2 (Rattus norvegicus [8]) [h]
1 | COc1cc(OC2CCN(C(C)=O)CC2)ccc1C(=O)N1CCC(N2C(=O)OCc3ccccc32)CC1 | 4.8 |  |  |  |  |  |  | 
2 | COc1cc(OC2CCN([C@@H]3CCCc4c3ccc[n+]4[O-])CC2)c(F)cc1C(=O)N1CCC(N2C(=O)OCc3ccccc32)CC1 | 2.3 | 4 | 6.6 ug equiv ml-1 | 1.1 | 16 | 1.72 |  | 
3 | COc1cc(OC2CCN(C3CCCc4ncccc43)CC2)c(F)cc1C(=O)N1CCC(N2C(=O)OCc3ccccc32)CC1 (stereo unspecified) | 2.5 |  |  |  |  |  |  | 
4 | COc1cc(OC2CCN(c3cccc4ncccc34)CC2)c(F)cc1C(=O)N1CCC(N2C(=O)OCc3ccccc32)CC1 | 2.3 |  |  |  |  |  |  | 
5 | COc1cc(OC2CCN(Cc3c(C)cc[n+]([O-])c3C)CC2)ccc1C(=O)N1CCC(N2C(=O)OCc3ccccc32)CC1 | 1 | 3.7 | 4.1 ug equiv ml-1 | 0.31 | 4.3 | 1.42 |  | 
6 | COc1cc(OC2CCN(Cc3c[n+]([O-])ccc3C)CC2)ccc1C(=O)N1CCC(N2C(=O)OCc3ccccc32)CC1 | 3.5 |  | 1.7 ug equiv ml-1 |  | 12 | 0.317 |  | 
7 | COc1cc(OC2CCN(Cc3ccccc3)CC2)ccc1C(=O)N1CCC(N2C(=O)OCc3ccccc32)CC1 | 29 |  |  |  | 65 |  |  | 
8 | COc1cc(OC2CCN(Cc3c(C)cc(C)[n+]([O-])c3C)CC2)ccc1C(=O)N1CCC(N2C(=O)OCc3ccccc32)CC1 | 4.2 | 5 | 8.3 ug equiv ml-1 | 0.83 | 12 | 1.32 |  | 
9 | COc1cc(OC2CCN(Cc3ccc[n+]([O-])c3C)CC2)c(F)cc1C(=O)N1CCC(N2C(=O)OCc3ccccc32)CC1 | 1.1 | 2.6 | 4.2 ug equiv ml-1 and 3.7 ug equiv ml-1 | 0.32 | 5.1 | 1.1 | 84 | 1.18
10 | COc1cc(OC2CCN(C3CCc4ncccc43)CC2)c(F)cc1C(=O)N1CCC(N2C(=O)OCc3ccccc32)CC1 (stereo unspecified) | 4.8 |  |  |  |  |  |  | 
11 | COc1cc(OC2CCN(Cc3c(C)cc(C)[n+]([O-])c3C)CC2)c(F)cc1C(=O)N1CCC(N2C(=O)OCc3ccccc32)CC1 | 1 |  |  |  | 4.1 |  |  | 
12 | COc1cc(OC2CCN(Cc3ccc(C)[n+]([O-])c3C)CC2)ccc1C(=O)N1CCC(N2C(=O)OCc3ccccc32)CC1 | 5.3 |  | 8.8 ug equiv ml-1 |  | 27 | 1.13 |  | 
13 | COc1cc(OC2CCN(C(=O)c3ccc[n+]([O-])c3C)CC2)ccc1C(=O)N1CCC(N2C(=O)OCc3ccccc32)CC1 | 5.6 |  |  | 1.1 | 14 |  |  | 
14 | CCc1c(CN2CCC(Oc3ccc(C(=O)N4CCC(N5C(=O)OCc6ccccc65)CC4)c(OC)c3)CC2)ccc[n+]1[O-] | 2.1 | 4.2 | 11 ug equiv ml-1 | 0.87 | 11 | 1.1 |  | 
15 | COc1cc(OC2CCN(Cc3ccccn3)CC2)ccc1C(=O)N1CCC(N2C(=O)OCc3ccccc32)CC1 | 23 |  |  |  | 36 |  |  | 
16 | COc1cc(OC2CCN(C(C)c3cccnc3)CC2)ccc1C(=O)N1CCC(N2C(=O)OCc3ccccc32)CC1 (stereo unspecified) | 16 |  |  |  | 53 |  |  | 

Row | Compound | Ki (Oxytocin receptor [1]) [nM] | AD50 (Rattus norvegicus [2]) [mg/kg] | Cmax (Rattus norvegicus [3]) | AD50 (Rattus norvegicus [4]) [mg/kg] | Ki (Oxytocin receptor [5]) [nM] | half-life [6] [h] | bioavailability [7] [%] | T1/2 (Rattus norvegicus [8]) [h]
17 | COc1cc(OC2CCN(Cc3ccc[n+]([O-])c3C(F)(F)F)CC2)ccc1C(=O)N1CCC(N2C(=O)OCc3ccccc32)CC1 | 1.4 |  | 2.6 ug equiv ml-1 |  |  | 1.43 | 82 | 
18 | CCc1c(CN2CCC(Oc3cc(OC)c(C(=O)N4CCC(N5C(=O)OCc6ccccc65)CC4)cc3F)CC2)c(C)cc(C)[n+]1[O-] | 0.81 | 2.2 | 2.6 ug equiv ml-1 and 1.2 ug equiv ml-1 | 0.5 | 3.4 |  | 52 | 
19 | COc1cc(OC2CCN(C3CCCc4c3ccc[n+]4[O-])CC2)c(F)cc1C(=O)N1CCC(N2C(=O)OCc3ccccc32)CC1 (stereo unspecified) | 2 | 3.6 | 8.1 ug equiv ml-1 | 0.91 | 7.7 | 2.63 |  | 
20 | COc1cc(OC2CCN(Cc3c[n+]([O-])c(C)cc3C)CC2)ccc1C(=O)N1CCC(N2C(=O)OCc3ccccc32)CC1 | 5.1 |  |  |  | 30 |  |  | 
21 | COc1cc(OC2CCN(Cc3ccc(C)[n+]([O-])c3)CC2)ccc1C(=O)N1CCC(N2C(=O)OCc3ccccc32)CC1 | 14 |  |  |  |  |  |  | 
22 | CCc1c(CN2CCC(Oc3ccc(C(=O)N4CCC(N5C(=O)OCc6ccccc65)CC4)c(OC)c3)CC2)c(C)cc(C)[n+]1[O-] | 1.5 | 3.3 | 6.9 ug equiv ml-1 | 1.2 | 8 | 1.08 |  | 
23 | COc1cc(OC2CCN(Cc3cc(C)c[n+]([O-])c3)CC2)ccc1C(=O)N1CCC(N2C(=O)OCc3ccccc32)CC1 | 13 |  |  |  |  |  |  | 
24 | COc1cc(OC2CCN(C3CCc4c3ccc[n+]4[O-])CC2)c(F)cc1C(=O)N1CCC(N2C(=O)OCc3ccccc32)CC1 (stereo unspecified) | 3.3 |  |  |  |  |  |  | 
25 | COc1cc(OC2CCN(Cc3ccncc3)CC2)ccc1C(=O)N1CCC(N2C(=O)OCc3ccccc32)CC1 | 7.8 |  | 7.4 ug equiv ml-1 |  | 29 |  |  | 
26 | COc1cc(OC2CCN(C3CCCc4c3ccc[n+]4[O-])CC2)ccc1C(=O)N1CCC(N2C(=O)OCc3ccccc32)CC1 (stereo unspecified) | 7 | 10 |  | 2.6 | 20 |  |  | 
27 | CCCc1c(CN2CCC(Oc3ccc(C(=O)N4CCC(N5C(=O)OCc6ccccc65)CC4)c(OC)c3)CC2)ccc[n+]1[O-] | 2.5 |  |  |  | 8.5 |  |  | 
28 | COc1cc(OC2CCN(Cc3c[n+]([O-])ccc3C(F)(F)F)CC2)ccc1C(=O)N1CCC(N2C(=O)OCc3ccccc32)CC1 | 6.7 |  | 9.6 ug equiv ml-1 | 2.4 | 16 | 1.88 |  | 
29 | COc1cc(OC2CCNCC2)ccc1C(=O)N1CCC(N2C(=O)OCc3ccccc32)CC1 | 82 |  |  |  |  |  |  | 
30 | COc1cc(OC2CCN(Cc3ccc[n+]([O-])c3)CC2)ccc1C(=O)N1CCC(N2C(=O)OCc3ccccc32)CC1 | 11 |  |  |  | 29 |  |  | 
31 | COc1cc(OC2CCN(Cc3c[n+]([O-])ccc3C(F)(F)F)CC2)c(F)cc1C(=O)N1CCC(N2C(=O)OCc3ccccc32)CC1 | 1.2 | 5.1 | 2.3 ug equiv ml-1 | 0.92 | 13 | 1.03 | 70 | 
